Data published in ChEMBL document CHEMBL1142148, “Antibiotic susceptibility profile of bifidobacteria as affected by oxgall, acid, and hydrogen peroxide stress” (2007).
≈ marks a conversion by molar mass, not a printed value.

Legend:
[1] = test system: Bifidobacterium thermophilum; test: Antimicrobial activity against 90 mins oxgall-stressed Bifidobacterium thermophilum ATCC 25866 after 18 hrs; assay type: functional
Outline: (§1)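 Cells pelleted from mid-log MRS culture and resuspended in MRS (initial pH 6.5) with 0.3% (wt/vol) oxgall for 90 min anaerobically at 37°C. They were then regrown in MRS pH 6.5 for 24 h (footnote: 18 h) anaerobically and tested for MIC by the same broth microdilution assay. Median of four repetitions.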

Bifidobacterium bifidum [2] = test: Antimicrobial activity against 90 mins oxgall-stressed Bifidobacterium bifidum R0071 after 18 hrs; assay type: functional; outline: as §1
Bifidobacterium bifidum [3] = test: Antimicrobial activity against 60 min 1 M HCl-stressed Bifidobacterium bifidum R0071 after 18 hrs; assay type: functional
Outline: (§2)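 Mid-log MRS culture pelleted and resuspended in MRS broth brought to pH 2.0 with 1 M HCl, held anaerobically at 37°C for 60 min, then subcultured in MRS (pH 6.5) for 24 h anaerobically before MIC testing by broth microdilution (as for unstressed cells). Table footnote gives 18 h anaerobic regrowth after the stress. MIC is the median of four repetitions.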

[4] = test system: Bifidobacterium pseudolongum; test: Antimicrobial activity against 90 mins oxgall-stressed Bifidobacterium pseudolongum ATCC 25562 after 18 hrs; assay type: functional; outline: as §1
[5] = Antimicrobial activity against Bifidobacterium infantis ATCC 15697; assay type: functional, Bifidobacterium longum subsp. infantis; conditions: Bifidobacterium longum
Outline: (§3)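 Broth microdilution in MRS plus 0.05% L-cysteine-HCl. Mid-log culture adjusted to OD650 0.1, giving about 2.5 × 10^4 to 5.0 × 10^4 CFU/well, then added to twofold serial dilutions of agent. Plates incubated anaerobically at 37°C for 18 h and read at OD650. MIC is the lowest concentration matching the uninoculated blank OD, taken as the median of four repeats.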

Bifidobacterium bifidum [6] = test: Antimicrobial activity against Bifidobacterium bifidum R0071; assay type: functional; outline: as §3
Bifidobacterium bifidum [7] = test: Antimicrobial activity against 90 mins hydrogen peroxide-stressed Bifidobacterium bifidum BB12 after 18 hrs; assay type: functional
Outline: (§4)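 Stress applied for 90 min at 37°C under anaerobic conditions, using MRS (initial pH 6.5) containing H2O2 at each strain's own inhibitory concentration. The H2O2 level was set beforehand by microplate tolerance testing. Challenged cells were regrown in MRS for 24 h (footnote: 18 h) before MIC testing by broth microdilution. Median of four repetitions.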

Bifidobacterium animalis [8] = test: Antimicrobial activity against 90 mins oxgall-stressed Bifidobacterium animalis ATCC 27536 after 18 hrs; assay type: functional; outline: as §1
[9] = test system: Bifidobacterium thermophilum; test: Antimicrobial activity against 90 mins hydrogen peroxide-stressed Bifidobacterium thermophilum ATCC 25866 after 18 hrs; assay type: functional; outline: as §4
Bifidobacterium longum [10] = test: Antimicrobial activity against 60 min 1 M HCl-stressed Bifidobacterium longum P/N 601377 after 18 hrs; assay type: functional; outline: as §2
Bifidobacterium breve [11] = test: Antimicrobial activity against 60 min 1 M HCl-stressed Bifidobacterium breve ATCC 15700 after 18 hrs; assay type: functional; outline: as §2
Bifidobacterium breve [12] = test: Antimicrobial activity against 90 mins oxgall-stressed Bifidobacterium breve ATCC 15700 after 18 hrs; assay type: functional; outline: as §1
[13] = test system: Bifidobacterium pseudolongum; test: Antimicrobial activity against 60 min 1 M HCl-stressed Bifidobacterium pseudolongum ATCC 25562 after 18 hrs; assay type: functional; outline: as §2
Bifidobacterium longum [14] = test: Antimicrobial activity against 90 mins hydrogen peroxide-stressed Bifidobacterium longum ATCC 15707 after 18 hrs; assay type: functional; outline: as §4
Bifidobacterium longum [15] = test: Antimicrobial activity against 90 mins oxgall-stressed Bifidobacterium longum ATCC 15707 after 18 hrs; assay type: functional; outline: as §1
[16] = test system: Bifidobacterium thermophilum; test: Antimicrobial activity against Bifidobacterium thermophilum ATCC 25866; assay type: functional; outline: as §3
Bifidobacterium longum [17] = test: Antimicrobial activity against 90 mins oxgall-stressed Bifidobacterium longum R0175 after 18 hrs; assay type: functional; outline: as §1
[18] = Antimicrobial activity against 90 mins oxgall-stressed Bifidobacterium infantis ATCC 15697 after 18 hrs; assay type: functional, Bifidobacterium longum subsp. infantis; conditions: Bifidobacterium longum; outline: as §1
[19] = test system: Bifidobacterium pseudolongum; test: Antimicrobial activity against Bifidobacterium pseudolongum ATCC 25562; assay type: functional; outline: as §3
Bifidobacterium animalis [20] = test: Antimicrobial activity against Bifidobacterium animalis ATCC 27536; assay type: functional; outline: as §3
Bifidobacterium breve [21] = test: Antimicrobial activity against 90 mins hydrogen peroxide-stressed Bifidobacterium breve ATCC 15700 after 18 hrs; assay type: functional; outline: as §4
Bifidobacterium bifidum [22] = test: Antimicrobial activity against 90 mins oxgall-stressed Bifidobacterium bifidum BB12 after 18 hrs; assay type: functional; outline: as §1
Bifidobacterium breve [23] = test: Antimicrobial activity against 60 min 1 M HCl-stressed Bifidobacterium breve R0070 after 18 hrs; assay type: functional; outline: as §2
Bifidobacterium bifidum [24] = test: Antimicrobial activity against 90 mins hydrogen peroxide-stressed Bifidobacterium bifidum R0071 after 18 hrs; assay type: functional; outline: as §4
Bifidobacterium bifidum [25] = test: Antimicrobial activity against Bifidobacterium bifidum ATCC 15696; assay type: functional; outline: as §3
Bifidobacterium longum [26] = test: Antimicrobial activity against 90 mins hydrogen peroxide-stressed Bifidobacterium longum R0175 after 18 hrs; assay type: functional; outline: as §4
Bifidobacterium longum [27] = test: Antimicrobial activity against Bifidobacterium longum R0175; assay type: functional; outline: as §3
Bifidobacterium breve [28] = test: Antimicrobial activity against Bifidobacterium breve ATCC 15700; assay type: functional; outline: as §3
Bifidobacterium longum [29] = test: Antimicrobial activity against 60 min 1 M HCl-stressed Bifidobacterium longum ATCC 15707 after 18 hrs; assay type: functional; outline: as §2
Bifidobacterium longum [30] = test: Antimicrobial activity against 60 min 1 M HCl-stressed Bifidobacterium longum R0175 after 18 hrs; assay type: functional; outline: as §2
Bifidobacterium longum [31] = test: Antimicrobial activity against 90 mins oxgall-stressed Bifidobacterium longum P/N 601377 after 18 hrs; assay type: functional; outline: as §1
Bifidobacterium animalis [32] = test: Antimicrobial activity against 60 min 1 M HCl-stressed Bifidobacterium animalis ATCC 27536 after 18 hrs; assay type: functional; outline: as §2
Bifidobacterium longum [33] = test: Antimicrobial activity against 90 mins oxgall-stressed Bifidobacterium longum ATCC 15708 after 18 hrs; assay type: functional; outline: as §1
Bifidobacterium longum [34] = test: Antimicrobial activity against Bifidobacterium longum ATCC 15708; assay type: functional; outline: as §3
[35] = test system: Bifidobacterium thermophilum; test: Antimicrobial activity against 60 min 1 M HCl-stressed Bifidobacterium thermophilum ATCC 25866 after 18 hrs; assay type: functional; outline: as §2
Bifidobacterium animalis [36] = test: Antimicrobial activity against 90 mins hydrogen peroxide-stressed Bifidobacterium animalis ATCC 27536 after 18 hrs; assay type: functional; outline: as §4
Bifidobacterium longum [37] = test: Antimicrobial activity against Bifidobacterium longum P/N 601377; assay type: functional; outline: as §3
Bifidobacterium bifidum [38] = test: Antimicrobial activity against 60 min 1 M HCl-stressed Bifidobacterium bifidum BB12 after 18 hrs; assay type: functional; outline: as §2
Bifidobacterium bifidum [39] = test: Antimicrobial activity against Bifidobacterium bifidum BB12; assay type: functional; outline: as §3
Bifidobacterium longum [40] = test: Antimicrobial activity against Bifidobacterium longum ATCC 15707; assay type: functional; outline: as §3
Bifidobacterium breve [41] = test: Antimicrobial activity against 90 mins hydrogen peroxide-stressed Bifidobacterium breve R0070 after 18 hrs; assay type: functional; outline: as §4
Bifidobacterium breve [42] = test: Antimicrobial activity against Bifidobacterium breve R0070; assay type: functional; outline: as §3
Bifidobacterium longum [43] = test: Antimicrobial activity against 90 mins hydrogen peroxide-stressed Bifidobacterium longum ATCC 15708 after 18 hrs; assay type: functional; outline: as §4
Bifidobacterium breve [44] = test: Antimicrobial activity against 90 mins oxgall-stressed Bifidobacterium breve R0070 after 18 hrs; assay type: functional; outline: as §1
[45] = Antimicrobial activity against 60 min 1 M HCl-stressed Bifidobacterium infantis ATCC 15697 after 18 hrs; assay type: functional, Bifidobacterium longum subsp. infantis; conditions: Bifidobacterium longum; outline: as §2
Bifidobacterium bifidum [46] = test: Antimicrobial activity against 90 mins oxgall-stressed Bifidobacterium bifidum ATCC 15696 after 18 hrs; assay type: functional; outline: as §1
Bifidobacterium longum [47] = test: Antimicrobial activity against 90 mins hydrogen peroxide-stressed Bifidobacterium longum P/N 601377 after 18 hrs; assay type: functional; outline: as §4

With CN[C@@H]1[C@H](O[C@H]2[C@H](O[C@H]3[C@H](O)[C@@H](O)[C@H](N=C(N)N)[C@@H](O)[C@@H]3N=C(N)N)O[C@@H](C)[C@]2(O)C=O)O[C@@H](CO)[C@H](O)[C@H]1O [STREPTOMYCIN] the MIC [1] was 250 µg/mL (≈ 430 µM), the MIC (Bifidobacterium bifidum [2]) was 125 µg/mL (≈ 215 µM) and the MIC (Bifidobacterium bifidum [3]) was 250 µg/mL (≈ 430 µM). It also gave an MIC [4] of 250 µg/mL (≈ 430 µM), an MIC [5] of 250 µg/mL (≈ 430 µM) and an MIC (Bifidobacterium bifidum [6]) of 250 µg/mL (≈ 430 µM). For the same compound, the MIC (Bifidobacterium bifidum [7]) was 250 µg/mL (≈ 430 µM), the MIC (Bifidobacterium animalis [8]) was 125 µg/mL (≈ 215 µM) and the MIC [9] was 500 µg/mL (≈ 860 µM). The MIC (Bifidobacterium longum [10]) was 62.5 µg/mL (≈ 107 µM), the MIC (Bifidobacterium breve [11]) was 125 µg/mL (≈ 215 µM) and the MIC (Bifidobacterium breve [12]) was 250 µg/mL (≈ 430 µM). It also gave an MIC [13] of 250 µg/mL (≈ 430 µM), an MIC (Bifidobacterium longum [14]) of 62.5 µg/mL (≈ 107 µM) and an MIC (Bifidobacterium longum [15]) of 62.5 µg/mL (≈ 107 µM). The MIC [16] was 250 µg/mL (≈ 430 µM), the MIC (Bifidobacterium longum [17]) was 125 µg/mL (≈ 215 µM) and the MIC [18] was 250 µg/mL (≈ 430 µM). For the same compound, the MIC [19] was 250 µg/mL (≈ 430 µM), the MIC (Bifidobacterium animalis [20]) was 250 µg/mL (≈ 430 µM) and the MIC (Bifidobacterium breve [21]) was 500 µg/mL (≈ 860 µM). For the same compound, the MIC (Bifidobacterium bifidum [22]) was 500 µg/mL (≈ 860 µM), the MIC (Bifidobacterium breve [23]) was 125 µg/mL (≈ 215 µM) and the MIC (Bifidobacterium bifidum [24]) was 250 µg/mL (≈ 430 µM). The MIC (Bifidobacterium bifidum [25]) was 250 µg/mL (≈ 430 µM), the MIC (Bifidobacterium longum [26]) was 250 µg/mL (≈ 430 µM) and the MIC (Bifidobacterium longum [27]) was 62.5 µg/mL (≈ 107 µM). It also gave an MIC (Bifidobacterium breve [28]) of 250 µg/mL (≈ 430 µM), an MIC (Bifidobacterium longum [29]) of 250 µg/mL (≈ 430 µM) and an MIC (Bifidobacterium longum [30]) of 31.2 µg/mL (≈ 53.6 µM). The MIC (Bifidobacterium longum [31]) was 125 µg/mL (≈ 215 µM), the MIC (Bifidobacterium animalis [32]) was 125 µg/mL (≈ 215 µM) and the MIC (Bifidobacterium longum [33]) was 250 µg/mL (≈ 430 µM). The MIC (Bifidobacterium longum [34]) was 250 µg/mL (≈ 430 µM), the MIC [35] was 250 µg/mL (≈ 430 µM) and the MIC (Bifidobacterium animalis [36]) was 250 µg/mL (≈ 430 µM). For the same compound, the MIC (Bifidobacterium longum [37]) was 125 µg/mL (≈ 215 µM), the MIC (Bifidobacterium bifidum [38]) was 125 µg/mL (≈ 215 µM) and the MIC (Bifidobacterium bifidum [39]) was 250 µg/mL (≈ 430 µM). The MIC (Bifidobacterium longum [40]) was 250 µg/mL (≈ 430 µM), the MIC (Bifidobacterium breve [41]) was 250 µg/mL (≈ 430 µM) and the MIC (Bifidobacterium breve [42]) was 15.6 µg/mL (≈ 26.8 µM). The MIC (Bifidobacterium longum [43]) was 500 µg/mL (≈ 860 µM), the MIC (Bifidobacterium breve [44]) was 125 µg/mL (≈ 215 µM) and the MIC [45] was 250 µg/mL (≈ 430 µM). For the same compound, the MIC (Bifidobacterium bifidum [46]) was 1.9 µg/mL (≈ 3.27 µM) and the MIC (Bifidobacterium longum [47]) was 125 µg/mL (≈ 215 µM).
